Experimental data reported in ChEMBL document CHEMBL5113395, “Azetidin-2-one-based small molecules as dual hHDAC6/HDAC8 inhibitors: Investigation of their mechanism of action and impact of dual inhibition profile on cell viability” (Eur J Med Chem, 2022).
≈ marks a conversion by molar mass, not a printed value. Each block holds one molecule with its values, some of them ahead of it. Calls of active or inactive are those of the source. The rule behind the calls is not given here.

Legend:
[1] = Solubility of compound in PBS at pH 7.4 measured after 24 hrs by HPLC/UV/DAD analysis; type: physicochemical
Procedure, shortened: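 10 mM DMSO stock diluted to 250 μM (2.5% DMSO) in 50 mM aqueous PBS pH 7.4. Standard prepared in MeCN/water 60:40. Sealed and shaken 24 h at 25 °C, PTFE-filtered and diluted 1:2 in buffer. Quantified by HPLC/UV/DAD at 254 nm against the 250 μM standard. Triplicate, averaged.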

[2] = Octanol-water partition coefficient, log P of the compound by HPLC analysis; type: physicochemical
Procedure, shortened: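 Stock of 0.005 M in MeOH, diluted serially in MeOH to build a calibration curve. Compound partitioned between water and n-octanol. LogP taken from the n-octanol/water phase ratio against the calibration curve, quantified by the RP-18 HPLC method at 254 nm.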

[3] = biological target: T1, Histone deacetylase 8 (Homo sapiens, UniProt Q9BY41); assay: Inhibition of recombinant human HDAC8 using FLUOR DE LYS as substrate preincubated for 15 mins followed by substrate addition measured after 1 hrs by fluorescence plate reader analysis
T1 sequence (Q9BY41 whole entry): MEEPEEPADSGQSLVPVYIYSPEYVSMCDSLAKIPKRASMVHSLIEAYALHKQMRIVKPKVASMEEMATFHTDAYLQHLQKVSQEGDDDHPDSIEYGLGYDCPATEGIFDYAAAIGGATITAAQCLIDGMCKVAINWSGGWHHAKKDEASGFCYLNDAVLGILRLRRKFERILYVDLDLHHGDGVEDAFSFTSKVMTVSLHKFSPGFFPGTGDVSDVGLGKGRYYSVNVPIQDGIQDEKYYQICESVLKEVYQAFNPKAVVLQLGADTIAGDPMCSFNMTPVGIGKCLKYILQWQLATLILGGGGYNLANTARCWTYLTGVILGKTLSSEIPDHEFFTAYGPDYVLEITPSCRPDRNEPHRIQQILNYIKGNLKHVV
Procedure, shortened: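 Kit recombinant human HDAC8 (0.45 U/reaction) was preincubated 15 min with compound (0.5% DMSO; DMSO-only control). Fluor de Lys substrate was then added at 50 µM final and the reaction ran 1 h at 30 °C. It was quenched with 2 µM TSA in Developer II for a further 1 h at 30 °C, and fluorescence read at ex 370/em 450 nm. IC50 came from nonlinear dose–response fitting.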

[4] = system: Danio rerio; assay: In vivo inhibition of HDAC6 in zebrafish AB embryos assessed as increase in acetylation level of alpha-tubulin at 25 to 75 uM measured after 24 hrs by Western blot analysis; conditions: dose 25-75 µM
[5] = Toxicity in zebrafish AB embryos assessed as tolerance at 25 to 75 uM measured after 24 hrs; conditions: Danio rerio, in vivo
[6] = Toxicity in zebrafish AB embryos at 25 to 75 uM measured after 24 hrs; conditions: Danio rerio, in vivo
[7] = Metabolic stability in human liver microsome assessed as half life at 5 uM in presence of NADPH incubated up to 60 mins by HPLC analysis; type: ADME; conditions: liver microsomes
Procedure, shortened: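 Compound in MeCN was incubated at 5 µM and 37 °C in 100 mM phosphate buffer pH 7.4 with 0.5 mg/mL human or mouse liver microsomal protein. Reactions were started with an NADPH-regenerating system (2 mM NADPH, glucose-6-phosphate, G6PDH, MgCl2) and stopped with MeCN over 0–60 min. Remaining compound was measured by HPLC-UV at 254 nm, in triplicate, with first-order decay fitting.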

[8] = system: Danio rerio; assay: In vivo inhibition of HDAC8 in zebrafish AB embryos assessed as increase in acetylation level of alpha-tubulin at 20 to 75 uM measured after 24 hrs by Western blot analysis; type: functional, organism-based; conditions: dose 20-75 µM
[9] = biological target: T2, Protein deacetylase HDAC6 (Homo sapiens, UniProt Q9UBN7); assay: Inhibition of recombinant human full length N-terminal GST-tagged HDAC6 expressed in Sf9 cells using ZMAL (Z-(Ac)Lys-AMC as substrate measured after 90 mins by fluorescence plate reader analysis
T2 sequence (Q9UBN7 whole entry): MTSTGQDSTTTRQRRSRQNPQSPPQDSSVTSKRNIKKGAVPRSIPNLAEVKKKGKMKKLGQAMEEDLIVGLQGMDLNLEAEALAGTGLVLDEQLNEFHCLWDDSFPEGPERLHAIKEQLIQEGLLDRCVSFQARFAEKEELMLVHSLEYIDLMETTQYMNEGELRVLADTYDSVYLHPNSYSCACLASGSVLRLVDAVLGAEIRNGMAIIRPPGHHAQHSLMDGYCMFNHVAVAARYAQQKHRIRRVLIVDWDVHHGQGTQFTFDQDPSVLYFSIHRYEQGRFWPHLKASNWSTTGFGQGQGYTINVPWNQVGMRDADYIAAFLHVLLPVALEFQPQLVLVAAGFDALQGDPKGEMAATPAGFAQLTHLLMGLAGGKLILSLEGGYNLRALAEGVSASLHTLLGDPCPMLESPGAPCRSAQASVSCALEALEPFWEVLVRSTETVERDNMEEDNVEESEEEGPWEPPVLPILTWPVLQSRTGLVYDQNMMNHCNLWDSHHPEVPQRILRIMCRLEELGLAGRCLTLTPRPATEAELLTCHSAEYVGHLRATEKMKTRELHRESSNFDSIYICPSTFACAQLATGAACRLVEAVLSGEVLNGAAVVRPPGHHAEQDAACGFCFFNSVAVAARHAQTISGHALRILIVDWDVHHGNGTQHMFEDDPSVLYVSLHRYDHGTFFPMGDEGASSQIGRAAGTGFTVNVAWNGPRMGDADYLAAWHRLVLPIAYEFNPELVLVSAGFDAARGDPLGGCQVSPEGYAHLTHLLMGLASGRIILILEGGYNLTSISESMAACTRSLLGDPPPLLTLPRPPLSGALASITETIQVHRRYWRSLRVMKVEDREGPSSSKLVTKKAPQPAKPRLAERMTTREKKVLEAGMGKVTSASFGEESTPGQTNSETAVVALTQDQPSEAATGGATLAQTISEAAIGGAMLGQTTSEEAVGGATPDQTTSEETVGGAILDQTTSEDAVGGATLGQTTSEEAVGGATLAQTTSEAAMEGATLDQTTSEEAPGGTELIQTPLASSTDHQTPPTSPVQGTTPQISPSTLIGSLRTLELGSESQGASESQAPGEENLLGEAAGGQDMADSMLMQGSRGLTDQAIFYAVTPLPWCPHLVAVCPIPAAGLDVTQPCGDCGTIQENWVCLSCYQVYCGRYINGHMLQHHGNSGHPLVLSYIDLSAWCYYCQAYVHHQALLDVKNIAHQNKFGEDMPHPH

SMILES: O=C(NO)c1ccc(CNC(=O)N2CCC(N3C(=O)[C@H](c4ccccc4)[C@H]3c3ccccc3)CC2)cc1 (racemic)
solubility at 24 h [1]: 70 µM (≈ 34.9 µg/mL)
logP [2]: 2.75
IC50 [3]: 42 nM
Activity [4]: Active
Activity [5]: Non-Toxic
Activity [6]: Non-Toxic
half-life at 5 µM [7]: 54 min
Activity [8]: Active
IC50 [9]: 21 nM

SMILES: O=C(NO)c1ccc(CNC(=O)N2CCC(N3CC(c4ccccc4)(c4ccccc4)C3=O)CC2)cc1
solubility at 24 h [1]: 10 µM (≈ 4.99 µg/mL)
logP [2]: 2.78
IC50 [3]: 99 nM
Activity [4]: Active
Activity [5]: Non-Toxic
Activity [6]: Non-Toxic
half-life at 5 µM [7]: 19 min
Activity [8]: Active
IC50 [9]: 3.4 nM

IC50 [3]: 113 nM
IC50 [9]: 91 nM
SMILES: O=C(NO)c1ccc(CC(=O)N2CCC(N3CC(c4ccccc4)(c4ccccc4)C3=O)CC2)cc1
